Reference: ChEMBL document CHEMBL5236609, “Optimization of 1,2,4-Triazole-3-thiones toward Broad-Spectrum Metallo-β-lactamase Inhibitors Showing Potent Synergistic Activity on VIM- and NDM-1-Producing Clinical Isolates” (J Med Chem, 2022)

How the values were obtained:
[1] = test system: Escherichia coli; assay: Antimicrobial activity against blaNDM-1-producing multidrug-resistant Escherichia coli SI-004 clinical isolate assessed as meropenem MIC at 32 ug/ml by broth microdilution method (reference value: 64 ug/ml)
[2] = Inhibition of bacterial VIM-1 (unknown origin) expressed in Escherichia coli EXPRESS BL21(DE3) assessed as inhibition constant by measuring rate of substrate hydrolysis by UV-visible spectrophotometry; design: species or system Bacteria
Procedure, shortened: (§1)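 Reporter-substrate assay with purified MBL (1–70 nM final) in 50 mM HEPES pH 7.5 at 30 °C. […] Inhibitor 0.5–1000 μM final. Ki derived from the v0/vi vs [I] slope assuming competitive inhibition, or from a Dixon plot. Ki given when inhibition >70%, otherwise % inhibition at 100 μM. Triplicate.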

[3] = test system: Pseudomonas aeruginosa; assay: Antimicrobial activity against blaVIM-2-producing multidrug-resistant Pseudomonas aeruginosa VA-182/00 clinical isolate assessed as meropenem MIC at 32 ug/ml by broth microdilution method (reference value: 128 ug/ml); assay type: functional; details: dose 32 µg/ml
Procedure, shortened: (§2)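 Inoculum was 5×10^4 CFU/well. Each inhibitor was present at a fixed 32 μg/mL, and MICs were also taken without inhibitor.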

[4] = test system: Klebsiella pneumoniae; assay: Antimicrobial activity against blaVIM-1-producing multidrug-resistant Klebsiella pneumoniae K47-25 clinical isolate assessed as meropenem MIC at 32 ug/ml by broth microdilution method (reference value: […] ug/ml); assay type: functional; details: dose 32 µg/ml
Procedure, shortened: as §2

[5] = Inhibition of bacterial VIM-4 (unknown origin) expressed in Escherichia coli EXPRESS BL21(DE3) assessed as inhibition constant by measuring rate of substrate hydrolysis by UV-visible spectrophotometry; design: species or system Bacteria
Procedure, shortened: as §1

[6] = test system: Bacteria; assay: Inhibition of bacterial IMP-1 (unknown origin) expressed in Escherichia coli EXPRESS BL21(DE3) assessed as inhibition constant by measuring rate of substrate hydrolysis at 100 uM by UV-visible spectrophotometry relative to control
Procedure, shortened: as §1

[7] = Inhibition of bacterial VIM-2 (unknown origin) expressed in Escherichia coli EXPRESS BL21(DE3) assessed as inhibition constant by measuring rate of substrate hydrolysis by UV-visible spectrophotometry; design: species or system Bacteria
Procedure, shortened: as §1

[8] = test system: Klebsiella pneumoniae; assay: Antimicrobial activity against blaVIM-4-producing multidrug-resistant Klebsiella pneumoniae VA-416/02 clinical isolate assessed as meropenem MIC at 32 ug/ml by broth microdilution method (reference value: […] ug/ml); assay type: functional; details: dose 32 µg/ml
Procedure, shortened: as §2

[9] = test system: Bacteria; assay: Inhibition of bacterial NDM-1 (unknown origin) expressed in Escherichia coli EXPRESS BL21(DE3) assessed as inhibition constant by measuring rate of substrate hydrolysis at 100 uM by UV-visible spectrophotometry relative to control
Procedure, shortened: as §1

[10] = test system: Bacteria; assay: Inhibition of bacterial VIM-1 (unknown origin) expressed in Escherichia coli EXPRESS BL21(DE3) assessed as inhibition constant by measuring rate of substrate hydrolysis at 100 uM by UV-visible spectrophotometry relative to control
Procedure, shortened: as §1

[11] = test system: Bacteria; assay: Inhibition of bacterial VIM-2 (unknown origin) expressed in Escherichia coli EXPRESS BL21(DE3) assessed as inhibition constant by measuring rate of substrate hydrolysis at 100 uM by UV-visible spectrophotometry relative to control
Procedure, shortened: as §1

[12] = Inhibition of bacterial NDM-1 (unknown origin) expressed in Escherichia coli EXPRESS BL21(DE3) assessed as inhibition constant by measuring rate of substrate hydrolysis by UV-visible spectrophotometry; design: species or system Bacteria
Procedure, shortened: as §1

[13] = test system: Bacteria; assay: Inhibition of bacterial VIM-4 (unknown origin) expressed in Escherichia coli EXPRESS BL21(DE3) assessed as inhibition constant by measuring rate of substrate hydrolysis at 100 uM by UV-visible spectrophotometry relative to control
Procedure, shortened: as §1

Row | inhibition [9] [%] | inhibition [10] [%] | inhibition [11] [%] | inhibition [13] [%] | Structure (SMILES) | MIC [1] [µg/mL] | Ki [2] [nM] | MIC [3] [µg/mL] | MIC [4] [µg/mL] | Ki [5] [nM] | inhibition [6] [%] | Ki [7] [nM] | MIC [8] [µg/mL] | Ki [12] [nM]
1 | < 30 | 60 | 58 | – | O=C(O)[C@H](CCCn1c(-c2ccccc2)n[nH]c1=S)NCc1cncs1 | – | – | – | – | 3400 | < 30 | – | – | –
2 | – | – | – | – | O=C(O)[C@H](CCCn1c(-c2ccccc2)n[nH]c1=S)N(Cc1cnccn1)Cc1c[nH]cn1 | 8 | 3300 | 128 | 4 | 1900 | 43 | 2400 | 1 | 890
3 | – | – | – | – | O=C(O)[C@H](CCCn1c(-c2ccccc2)n[nH]c1=S)N(Cc1c[nH]cn1)Cc1cscn1 | 4 | 820 | 16 | 0.12 | 350 | 59 | 350 | 0.06 | 30
4 | – | < 30 | 44 | < 30 | O=C(O)[C@H](CCCn1c(-c2ccccc2)n[nH]c1=S)NCc1ccccn1 | – | – | – | – | – | 34 | – | – | 2000
5 | – | – | – | – | O=C(O)[C@H](CCCn1c(-c2ccccc2)n[nH]c1=S)N(Cc1ncc[nH]1)Cc1ncc[nH]1 | – | 690 | – | – | 660 | 61 | 900 | – | 20
6 | – | – | – | – | O=C(O)[C@H](CCCn1c(-c2ccccc2)n[nH]c1=S)N(Cc1cnccn1)Cc1cnccn1 | 32 | 2500 | 128 | 4 | 630 | 51 | 1200 | 2 | 17900
7 | < 30 | – | < 30 | 32 | O=C(O)[C@H](CCCn1c(-c2ccccc2)n[nH]c1=S)NCc1cc[nH]c1 | – | 5000 | – | – | – | < 30 | – | – | –
8 | < 30 | 51 | < 30 | < 30 | Cc1[nH]cnc1CN[C@@H](CCCn1c(-c2ccccc2)n[nH]c1=S)C(=O)O | – | – | – | – | – | < 30 | – | – | –
9 | – | – | – | – | O=C(O)[C@H](CCCn1c(-c2cccc(-c3ccccc3)c2)n[nH]c1=S)N(Cc1c[nH]cn1)Cc1c[nH]cn1 | 0.06 | 130 | 8 | 0.03 | 70 | 69 | 90 | 0.03 | 13
10 | – | – | 39 | < 30 | O=C(O)[C@H](CCCCn1c(-c2ccccc2)n[nH]c1=S)NCc1c[nH]cn1 | – | 1800 | – | – | – | 44 | – | – | 4000
11 | 37 | – | 53 | – | O=C(O)[C@H](CCCn1c(-c2ccccc2)n[nH]c1=S)N(Cc1cn[nH]c1)Cc1c[nH]cn1 | – | 4600 | – | – | 2000 | 34 | – | – | –
12 | – | – | – | – | O=C(O)[C@H](CCCn1c(-c2ccccc2)n[nH]c1=S)N(Cc1cccnc1)Cc1c[nH]cn1 | 64 | 5200 | 128 | 4 | 1700 | < 30 | 1800 | 1 | 34800
13 | < 30 | – | < 30 | < 30 | O=C(O)[C@H](CCCn1c(-c2ccccc2)n[nH]c1=S)NCc1ccccc1 | – | – | – | – | – | < 30 | – | – | –
14 | 37 | – | 57 | – | O=C(O)[C@H](CCCn1c(-c2ccccc2)n[nH]c1=S)NCc1cccc(O)c1O | – | 8100 | – | – | 4200 | 32 | – | – | –
15 | – | – | – | – | O=C(O)[C@H](CCCn1c(-c2ccccc2)n[nH]c1=S)N(Cc1c[nH]cn1)Cc1ncc[nH]1 | 0.06 | 450 | 8 | 0.06 | 350 | 49 | 3300 | 0.06 | 2700
16 | – | – | – | – | O=C(O)[C@H](CCCn1c(-c2ccccc2)n[nH]c1=S)N(Cc1cscn1)Cc1cscn1 | 32 | 2400 | 128 | 1 | 2000 | 48 | 2500 | 1 | 6500
17 | – | – | – | – | O=C(O)[C@H](CCCn1c(Cc2ccccc2)n[nH]c1=S)N(Cc1c[nH]cn1)Cc1c[nH]cn1 | 0.06 | 120 | 8 | 0.03 | 120 | 54 | 410 | 0.03 | 90
18 | – | – | – | – | O=C(O)[C@H](CCCn1c(C2CCCCC2)n[nH]c1=S)N(Cc1c[nH]cn1)Cc1c[nH]cn1 | 0.06 | 280 | 8 | 0.06 | 90 | 48 | 110 | 0.12 | 3.5
19 | 42 | – | 53 | – | CC(C)(C)OC(=O)NCCCCn1c(-c2ccccc2)n[nH]c1=S | – | 750 | – | – | 3100 | < 30 | – | – | –
20 | – | – | – | – | S=c1[nH]nc(-c2ccccc2)n1CCCCN(Cc1c[nH]cn1)Cc1c[nH]cn1 | 32 | 850 | 128 | 4 | 900 | 34 | 1500 | 1 | 9200
21 | 38 | – | 47 | < 30 | Cn1cncc1CN[C@@H](CCCn1c(-c2ccccc2)n[nH]c1=S)C(=O)O | – | 9500 | – | – | – | < 30 | – | – | –
22 | < 30 | – | < 30 | < 30 | O=C(O)[C@H](CCCn1c(-c2ccccc2)n[nH]c1=S)NCc1c[nH]c2ccccc12 | – | – | – | – | – | < 30 | – | – | –
23 | – | – | – | – | O=C(O)[C@H](CCCn1c(-c2ccccc2)n[nH]c1=S)N(Cc1c[nH]cn1)Cc1cncs1 | 32 | 2500 | 128 | 1 | 770 | 39 | 1100 | 2 | 13100
24 | < 30 | – | 36 | < 30 | Cc1ccc(C(C)N[C@@H](CCCn2c(-c3ccccc3)n[nH]c2=S)C(=O)O)cc1 (stereo partly drawn) | – | 10800 | – | – | – | < 30 | – | – | –

Row | Structure (SMILES) | inhibition [9] [%] | inhibition [10] [%] | inhibition [11] [%] | inhibition [13] [%] | MIC [1] [µg/mL] | Ki [2] [nM] | MIC [3] [µg/mL] | MIC [4] [µg/mL] | Ki [5] [nM] | inhibition [6] [%] | Ki [7] [nM] | MIC [8] [µg/mL] | Ki [12] [nM]
25 | Cn1cncc1CN(Cc1c[nH]cn1)[C@@H](CCCn1c(-c2ccccc2)n[nH]c1=S)C(=O)O | 66 | – | – | – | 32 | 4400 | 128 | 2 | 3800 | 50 | 3200 | 4 | –
26 | O=C(O)[C@H](CCCn1c(-c2ccccc2)n[nH]c1=S)N(Cc1cn[nH]c1)Cc1cn[nH]c1 | < 30 | – | – | – | 64 | 3700 | 128 | 2 | 290 | < 30 | 2500 | 1 | –
27 | COc1cccc(CN(Cc2cccc(OC)c2OC)[C@@H](CCCn2c(-c3ccccc3)n[nH]c2=S)C(=O)O)c1OC | 43 | – | – | – | 64 | 2000 | 128 | 2 | 360 | < 30 | 760 | 4 | –
28 | O=C(O)[C@H](CCCn1c(-c2ccccc2)n[nH]c1=S)N(Cc1ccccc1)Cc1c[nH]cn1 | 60 | – | – | – | 32 | 4100 | 128 | 2 | 1000 | 45 | 2100 | 2 | –
